Laboratory results: ChEMBL document CHEMBL1250467, “Design, synthesis, and anticonvulsant activity of new N-Mannich bases derived from spirosuccinimides and spirohydantoins” (Bioorg Med Chem, 2010)
Calls of active or inactive are those of the source. The rule behind the calls is not given here.

How the values were obtained:
Mus musculus [1] = assay: Neurotoxicity in ip dosed CF1 albino mouse assessed as dose required to cause toxicity after 0.5 hrs by rotarod test; format: organism-based; conditions: in vivo
In short: (§1)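 Male CF-1 mice; compounds suspended in 0.5% methylcellulose/water and injected ip at 30, 100 and 300 mg/kg. MES, scPTZ (pentylenetetrazole 85 mg/kg sc at the test time) and rotarod neurotoxicity were scored at 0.5 and 4 h. Value is the lowest dose active or toxic in half or more of the animals; signs such as ataxia or tremor were recorded.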

Mus musculus [2] = assay: Anticonvulsant activity in ip dosed CF1 albino mouse assessed as dose required to protect against maximal electroshock-induced seizures after 0.5 hrs; format: functional; in short: as §1
Mus musculus [3] = assay: Anticonvulsant activity in ip dosed CF1 albino mouse assessed as dose required to protect against maximal electroshock-induced seizures after 4 hrs; format: functional; in short: as §1
Mus musculus [4] = assay: Anticonvulsant activity in CF1 albino mouse assessed as protection against subcutaneous pentylenetetrazole-induced seizures at 300 mg/kg, ip after 0.5 hrs; format: functional, organism-based; design: dose 300 mg/kg; in short: as §1
Mus musculus [5] = assay: Anticonvulsant activity in CF1 albino mouse assessed as protection against subcutaneous pentylenetetrazole-induced seizures at 300 mg/kg, ip after 4 hrs; format: functional, organism-based; design: dose 300 mg/kg; in short: as §1
Mus musculus [6] = assay: Neurotoxicity in ip dosed CF1 albino mouse assessed as dose required to cause toxicity after 4 hrs by rotarod test; format: organism-based; conditions: in vivo; in short: as §1
Mus musculus [7] = assay: Anticonvulsant activity in CF1 albino mouse assessed as protection against maximal electroshock-induced seizures at 300 mg/kg, ip after 0.5 hrs; format: functional, organism-based; design: dose 300 mg/kg; in short: as §1
Rattus norvegicus [8] = assay: Anticonvulsant activity in po dosed Sprague-Dawley rat assessed as protection against maximal electroshock-induced seizures; format: functional
In short: (§2)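 Male Sprague–Dawley rats dosed orally (0.5% methylcellulose/water suspension), groups of eight, tested at the previously estimated time of peak effect. Doses varied until at least three points lay in the 10–90% range of protection (MES, scPTZ) or minimal rotarod neurotoxicity. ED50/TD50 with 95% confidence intervals came from regression; PI = TD50/ED50.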

Rattus norvegicus [9] = species: Rattus norvegicus; assay: Protection index, ratio of TD50 for Sprague-Dawley rat by rotarod test to ED50 for Sprague-Dawley rat by maximal electroshock test; format: functional; in short: as §2
Mus musculus [10] = assay: Anticonvulsant activity in CF1 albino mouse assessed as protection against maximal electroshock-induced seizures at 300 mg/kg, ip after 4 hrs; format: functional, organism-based; design: dose 300 mg/kg; in short: as §1
Mus musculus [11] = assay: Neurotoxicity in CF1 albino mouse at 300 mg/kg, ip after 4 hrs by rotarod test; format: toxicity, organism-based; design: dose 300 mg/kg, route intraperitoneal; conditions: in vivo; in short: as §1
Rattus norvegicus [12] = assay: Anticonvulsant activity in Sprague-Dawley rat assessed as protection against maximal electroshock-induced seizures at 30 mg/kg po after 0.25 hrs; format: functional
In short: (§3)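 Male Sprague–Dawley rats, four per group, given 30 mg/kg orally as a 0.5% methylcellulose/water suspension. MES protection scored at 0.25, 0.5, 1, 2 and 4 h after dosing, motor impairment checked in parallel; data are the number of the four rats protected.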

Rattus norvegicus [13] = assay: Anticonvulsant activity in Sprague-Dawley rat assessed as protection against maximal electroshock-induced seizures at 30 mg/kg po after 0.5 hrs; format: functional; in short: as §3
Rattus norvegicus [14] = assay: Anticonvulsant activity in Sprague-Dawley rat assessed as protection against maximal electroshock-induced seizures at 30 mg/kg po after 1 hr; format: functional; in short: as §3
Rattus norvegicus [15] = assay: Anticonvulsant activity in Sprague-Dawley rat assessed as protection against maximal electroshock-induced seizures at 30 mg/kg po after 2 hrs; format: functional; in short: as §3
Rattus norvegicus [16] = assay: Anticonvulsant activity in Sprague-Dawley rat assessed as protection against maximal electroshock-induced seizures at 30 mg/kg po after 4 hrs; format: functional; in short: as §3
Rattus norvegicus [17] = assay: Anticonvulsant activity in po dosed Sprague-Dawley rat assessed as time required to peak protection against seizures; format: functional
[18] = Neurotoxicity in po dosed Sprague-Dawley rat by rotarod test; format: toxicity, organism-based; conditions: in vivo; in short: as §2
Mus musculus [19] = assay: Anticonvulsant activity in CF1 albino mouse assessed as protection against electrically-induced seizure at 100 mg/kg, ip after 0.25 hrs by 6Hz psychomotor seizure test; format: functional, organism-based; design: dose 100 mg/kg
In short: (§4)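 Male CF-1 mice, compound suspended in 0.5% methylcellulose/water, given ip at 100 mg/kg; four mice per time point (0.25, 0.5, 1, 2, 4 h). Corneal stimulation with 0.2 ms monopolar rectangular pulses at 6 Hz for 3 s from a constant-current device, mice manually restrained. A mouse counted as protected if normal exploratory behaviour resumed within 10 s; motor impairment was noted alongside.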

Mus musculus [20] = assay: Anticonvulsant activity in CF1 albino mouse assessed as protection against electrically-induced seizure at 100 mg/kg, ip after 0.5 hrs by 6Hz psychomotor seizure test; format: functional, organism-based; design: dose 100 mg/kg; in short: as §4
Mus musculus [21] = assay: Anticonvulsant activity in CF1 albino mouse assessed as protection against electrically-induced seizure at 100 mg/kg, ip after 1 hr by 6Hz psychomotor seizure test; format: functional; in short: as §4
Mus musculus [22] = assay: Anticonvulsant activity in CF1 albino mouse assessed as protection against electrically-induced seizure at 100 mg/kg, ip after 2 hrs by 6Hz psychomotor seizure test; format: functional, organism-based; design: dose 100 mg/kg; in short: as §4
Mus musculus [23] = assay: Anticonvulsant activity in CF1 albino mouse assessed as protection against electrically-induced seizure at 100 mg/kg, ip after 4 hrs by 6Hz psychomotor seizure test; format: functional; conditions: route intraperitoneal; in short: as §4
Rattus norvegicus [24] = assay: Anticonvulsant activity in Sprague-Dawley rat assessed as protection against pilocarpine-induced status epilepticus at 600 mg/kg, ip measured after clonus of one of the fore limbs seizure stage; format: functional, organism-based; design: dose 600 mg/kg
In short: (§5)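 Male Sprague–Dawley rats (150–180 g) received compound ip at 600 mg/kg, then a challenge dose of pilocarpine. Seizure severity graded on the Racine scale; rats were scored as protected or not, and body weight change was taken 24 h after the first stage III seizure.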

Rattus norvegicus [25] = assay: Anticonvulsant activity in Sprague-Dawley rat assessed as protection against pilocarpine-induced status epilepticus at 600 mg/kg, ip; format: functional, organism-based; design: dose 600 mg/kg; in short: as §5
Rattus norvegicus [26] = assay: Toxicity in Sprague-Dawley rat assessed as change in body weight at 600 mg/kg, ip measured after 24 hrs of clonus of one of the fore limbs seizure stage in protected rat; format: organism-based; design: dose 600 mg/kg, route intraperitoneal; conditions: in vivo; in short: as §5
Rattus norvegicus [27] = assay: Toxicity in Sprague-Dawley rat assessed as change in body weight at 600 mg/kg, ip measured after 24 hrs of clonus of one of the fore limbs seizure stage in non-protected rat; format: organism-based; design: dose 600 mg/kg, route intraperitoneal; conditions: in vivo; in short: as §5
[28] = Displacement of [3H]batrachotoxin from neurotoxin site 2 of voltage-gated sodium channel in rat forebrain tissue; conditions: read-out: IC50

With `O=C1NC2(CCc3ccccc3C2)C(=O)N1CN1CCN(c2cccc(C(F)(F)F)c2)CC1` (configuration not stated) the Activity (Mus musculus [1]) was 100 mg/kg, the Activity (Mus musculus [2]) was 300 mg/kg and the Activity (Mus musculus [3]) was 30 mg/kg. For the same molecule, the Activity (Mus musculus [4]) was “inactive”, the Activity (Mus musculus [5]) was “inactive” and the Activity (Mus musculus [6]) was 30 mg/kg.

In the case of `O=C1NC2(CCc3ccccc3C2)C(=O)N1CN1CCN(c2cccc(Cl)c2)CC1` (configuration not stated), the Activity (Mus musculus [1]) is reported as 30 mg/kg, the Activity (Mus musculus [7]) is reported as “inactive” and the Activity (Mus musculus [3]) is reported as 100 mg/kg. The Activity (Mus musculus [4]) was “inactive”, the Activity (Mus musculus [5]) was “inactive” and the Activity (Mus musculus [6]) was 30 mg/kg.

With `O=C1CC2(CCc3ccccc3C2)C(=O)N1CCN1CCN(c2cccc(Cl)c2)CC1` (configuration not stated) the ED50 (Rattus norvegicus [8]) was 23 mg/kg and the PI (Rattus norvegicus [9]) was 2.6.

With `O=C1CC2(CCc3ccccc3C2)C(=O)N1CN1CCN(c2ccccc2)CC1` (configuration not stated) the Activity (Mus musculus [1]) was 100 mg/kg, the Activity (Mus musculus [7]) was “inactive” and the Activity (Mus musculus [10]) was “inactive”. The Activity (Mus musculus [4]) was “inactive”, the Activity (Mus musculus [5]) was “inactive” and the Activity (Mus musculus [6]) was 300 mg/kg.

Molecule `O=C1CC2(CCc3ccccc3C2)C(=O)N1CN1CCN(c2cccc(Cl)c2)CC1` (configuration not stated) has an Activity (Mus musculus [1]) of 300 mg/kg, an Activity (Mus musculus [2]) of 300 mg/kg and an Activity (Mus musculus [3]) of 100 mg/kg. For the same molecule, the Activity (Mus musculus [4]) was “inactive”, the Activity (Mus musculus [5]) was “inactive” and the Activity (Mus musculus [11]) was “Non-toxic”. For the same molecule, the Activity (Rattus norvegicus [12]) was “inactive”, the Activity (Rattus norvegicus [13]) was “inactive” and the Activity (Rattus norvegicus [14]) was 25%. It also gave an Activity (Rattus norvegicus [15]) of 50%, an Activity (Rattus norvegicus [16]) of 50% and a Time (Rattus norvegicus [17]) of 6 h. It also gave an ED50 (Rattus norvegicus [8]) of 19.6 mg/kg, a TD50 [18] of over 500 mg/kg and a PI (Rattus norvegicus [9]) of 25.55. For the same molecule, the Activity (Mus musculus [19]) was “inactive”, the Activity (Mus musculus [20]) was “inactive” and the Activity (Mus musculus [21]) was “inactive”. For the same molecule, the Activity (Mus musculus [22]) was “inactive”, the Activity (Mus musculus [23]) was 50% and the Activity (Rattus norvegicus [24]) was “inactive”. The Activity (Rattus norvegicus [25]) was “inactive”, the Activity (Rattus norvegicus [26]) was “Non-toxic” and the Activity (Rattus norvegicus [27]) was 20.6 g. For the same molecule, the IC50 [28] was 2.45 µM.

In the case of `O=C1NC2(CCc3ccccc3C2)C(=O)N1CN1CCN(c2ccccc2)CC1` (configuration not stated), the Activity (Mus musculus [1]) is reported as 300 mg/kg, the Activity (Mus musculus [7]) is reported as “inactive” and the Activity (Mus musculus [3]) is reported as 30 mg/kg. For the same molecule, the Activity (Mus musculus [4]) was “inactive”, the Activity (Mus musculus [5]) was “inactive” and the Activity (Mus musculus [6]) was 300 mg/kg. For the same molecule, the Activity (Rattus norvegicus [12]) was 25%, the Activity (Rattus norvegicus [13]) was 50% and the Activity (Rattus norvegicus [14]) was 50%. The Activity (Rattus norvegicus [15]) was 100%, the Activity (Rattus norvegicus [16]) was 100% and the Time (Rattus norvegicus [17]) was 6 h. The ED50 (Rattus norvegicus [8]) was 1.88 mg/kg, the TD50 [18] was over 500 mg/kg and the PI (Rattus norvegicus [9]) was over 256.78. It also gave an IC50 [28] of 9.35 µM.

In the case of `O=C1NC2(CCc3ccccc3C2)C(=O)N1CN1CCN(c2ccc(F)cc2)CC1` (configuration not stated), the Activity (Mus musculus [1]) is reported as 30 mg/kg, the Activity (Mus musculus [7]) is reported as “inactive” and the Activity (Mus musculus [10]) is reported as “inactive”. For the same molecule, the Activity (Mus musculus [4]) was “inactive”, the Activity (Mus musculus [5]) was “inactive” and the Activity (Mus musculus [6]) was 30 mg/kg.
